According to publication PMC4838375 (Nucleic Acids Research, 2016):

Assay: 15N relaxation, tumbling correlation time
Type: physicochemical, murine
Conditions: 15N relaxation (R2/R1), free protein, 600 MHz, 295 K
Procedure, shortened: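 Uniformly ¹⁵N-labelled domain expressed in E. coli BL21(DE3) on ¹⁵NH₄Cl minimal medium. Typical sample 0.3–0.4 mM in 20 mM sodium phosphate pH 6.3, 0.15 M NaCl, 2 mM DTT, 50 μM ZnCl₂. R1 sampled at 13 delays (50–2000 ms), R2 at 11 (12–244 ms), with heating compensation, random order and 2.5 s recovery. Duplicates fitted to two-parameter exponentials. τc from R2/R1, using non-overlapped residues with hetNOE > 0.65.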

B1: PHDVC5HCHNSD1: Murine NSD1 PHDvC5HCH (Glu2117–Asp2207), tandem domain, human residue numbering Glu2116–Asp2206 (protein, UniProt O88491 2117-2207, looked up, fragment)
chain: REYVPPTATSPPSPGTQPKEQSSEMATQGPKKSDQPPTDATQLLPLSKKALTGSCQRPLLPERPPERTDSSSHLLDRIRDLAGSGTKSQSL
  correlation time (free): 7.96±0.41 ns
